Measurements reported in article PMC7114315 (Antiviral Research, 2010).
Where two headings read alike, the source gives them in different places.

Legend:
[1] = Cell viability by MTT assay; assay type: cell-based, Felis catus; conditions: cat (Felis catus), fcwf-4 cells
How it was run: (§1)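 fcwf-4 cells grown in DMEM with 5% FBS, penicillin/streptomycin, 5% CO2, 37 °C; 20,000 cells/well seeded, 24 h at 37 °C to confluence. Test compounds (in DMSO or double distilled water), twofold serially diluted, applied 72 h. MTT ([…]) 4 h at 37 °C, lysis overnight at room temperature, absorbance 570/655 nm. Viability = treated/untreated OD × 100; CC50 = 50% viability reduction; triplicate.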

fcwf-4 cells = assay: Cell viability by MTT assay; assay type: cell-based, Felis catus; conditions: for Cytotoxic effect under the tested concentrations: three days of treatment, Fig. 1; for CC50: fcwf-4 cells, 72 h, MTT
How it was run: as §1

[2] = test system: FCoV (NTU156) in fcwf-4 cells; assay: microbe, parasite or virus in culture; assay type: cell-based, feline coronavirus
[3] = test system: FCoV (NTU156) in fcwf-4 cells; assay type: cell-based, feline coronavirus
SARS-CoV = conditions: read-out: IC50 on SARS-CoV; cited from earlier work
[4] = 9 clinical healthy FCoV-shedding cats, 6.25 mg to 50 mg/kg/day per os, preliminary

With `Nc1nc2c(ncn2COCCO)c(=O)[nH]1` [Acyclovir, acyclovir] the CC50 at 72 h [1] was at least 888 µM.

In the case of `COC(=O)N[C@H](C(=O)N[C@@H](Cc1ccccc1)[C@@H](O)CN(Cc1ccc(-c2ccccn2)cc1)NC(=O)[C@@H](NC(=O)OC)C(C)(C)C)C(C)(C)C` [Atazanavir, atazanavir], the CC50 at 72 h [1] is reported as 48.6 µM and the “Cytotoxic effect under the tested concentrations” value (“Cytotoxic effect” below) (fcwf-4 cells) is reported as “dramatic cytotoxic effect”.

With `O=C1Nc2ccc(Cl)cc2[C@@](C#CC2CC2)(C(F)(F)F)O1` [Efavirenz, efavirenz] the CC50 at 72 h [1] was 52.1 µM and the “Cytotoxic effect” value (fcwf-4 cells) was “dramatic cytotoxic effect”.

In the case of `Cc1cc(O)c2c(c1)C(=O)c1cc(O)cc(O)c1C2=O` [Emodin, emodin], the CC50 at 72 h [1] is reported as 67.4 µM and the “Cytotoxic effect” value (fcwf-4 cells) is reported as “dramatic cytotoxic effect”.

For `O=c1[nH]c(=O)n([C@H]2C[C@H](O)[C@@H](CO)O2)cc1I` [Idoxuridine, idoxuridine], the CC50 at 72 h [1] was at least 141 µM.

For `CC(C)(C)NC(=O)[C@@H]1CN(Cc2cccnc2)CCN1C[C@@H](O)C[C@@H](Cc1ccccc1)C(=O)N[C@H]1c2ccccc2C[C@H]1O` [Indinavir, indinavir], the CC50 at 72 h [1] was at least 70.2 µM.

`Nc1ccn([C@@H]2CS[C@H](CO)O2)c(=O)n1` [Lamivudine, lamivudine] showed a CC50 at 72 h [1] of at least 27.3 µM.

For `Cc1c(O)cccc1C(=O)N[C@@H](CSc1ccccc1)[C@H](O)CN1C[C@H]2CCCC[C@H]2C[C@H]1C(=O)NC(C)(C)C` [Nelfinavir, nelfinavir], the IC50 ([2]; Alphacoronavirus 1, 72 h) was 8.19 µM, the “Number of CPE foci compared with untreated groups” value [3] was “significantly inhibited the number of CPE foci” and the “Induction of CPE foci” value ([3]; only the highest concentration, 9.41 μM, P < 0.001, […]) was “significantly blocked the induction of CPE foci”. The IC50 (SARS-CoV) was 0.048 µM, the CC50 at 72 h [1] was 11.5 µM and the “Cytotoxic effect” value (fcwf-4 cells) was “dramatic cytotoxic effect”. The “Side effects (e.g., diarrhea or nausea)” value [4] was “no obviously side effects”.

`Cc1ccnc2c1NC(=O)c1cccnc1N2C1CC1` [Nelvirapine, nelvirapine] gave a CC50 (fcwf-4 cells) of at least 46.9 µM.

In the case of `CN(C)CCCN1c2ccccc2Sc2ccccc21` [Promazine, promazine], the CC50 at 72 h [1] is reported as at least 0.1 µM.

Molecule `NC(=O)c1ncn([C@@H]2O[C@H](CO)[C@@H](O)[C@H]2O)n1` [Ribavirin, ribavirin] has a CC50 at 72 h [1] of at least 409 µM.

For `CC(C)(C)NC(=O)[C@@H]1C[C@@H]2CCCC[C@@H]2CN1C[C@@H](O)[C@H](Cc1ccccc1)NC(=O)[C@H](CC(N)=O)NC(=O)c1ccc2ccccc2n1` [Saquinavir, saquinavir], the CC50 at 72 h [1] was 95.8 µM and the “Cytotoxic effect” value (fcwf-4 cells) was “dramatic cytotoxic effect”.

In the case of `Cc1cn([C@H]2C=C[C@@H](CO)O2)c(=O)[nH]c1=O` [Stavudine, stavudine], the CC50 at 72 h [1] is reported as at least 55.8 µM.

For Galanthus nivalis agglutinin, the IC50 [2] was 8.8e-06 µM, the “Inhibition of CPE foci, concentration-dependence” value ([3]; all four concentrations, […]) was “strong inhibitory activities at all four concentrations” and the CC50 (fcwf-4 cells) was at least 0.00192 µM.
